From PubChem BioAssay AID488948 (Broad Institute, 2010) come the findings set out here.

Each structure is given as a SMILES string. Records with an inconclusive call do not appear. Calls of active or inactive are those of the source.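 How the source made its calls: active means compounds raising caspase signal whose fitted AC50 is at or under a set limit scaled from top dose; inconclusive means flat fit at middling activation, or poor curve fit; inactive means the rest.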 Some results are limits rather than exact numbers.

Assay [1] is described as follows: apoptosis induction, MEWO cells without priming – caspase-Glo luminescence, dry powder, counter-screen for Bcl2-A1 inhibitor project, dose response (AID 488948). Particulars: MEWO unprimed cells, caspase-3/7 Glo luminescence, 3 h, stronger effect = higher value. The method in brief: (§1)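 Buffer or medium: RPMI-1640, 10% fetal bovine serum | System: Unprimed MEWO cells expressing A1, no BIM or tBID priming | Amount: 2500 cells per well | Read-out basis: Caspase activation from luminescent signal | Schedule: 3 h compound at 37 °C, 1 h CaspaseGlo | Technique: CaspaseGlo luminescence after 1 h at room temperature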
Background: A counterscreen serves to expose hits that act by an unwanted route or on another target.

Assay [2] has as its system MEWO unprimed cells, caspase-3/7 Glo luminescence, 3 h. The description is as above. In outline:
as §1

For `C/C1=C/C(=O)O[C@@H]2C[C@@H](CC[C@H](C)/C=C\CC1)O[C@@](O)(C1CSC(=O)N1)C2` (some centres undefined), the max caspase activation in assay [1] (at 46 µM) was 1.79% (inactive).

With `COc1cccc(C(=O)C(C#N)=C(SC)SC)c1`, in assay [1] (at 150 µM), the max caspase activation was -3.79% (inactive).

Regarding `Cc1ccc(Sc2c([N+](=O)[O-])c(=O)n(C)c3ccccc23)cc1`, the max caspase activation in assay [1] (at 100 µM) is 3.9% (inactive).

Take `Cc1cccc(CS(=O)(=O)c2ncc(Cl)c(C(=O)Nc3nnc(C(C)C)s3)n2)c1`: the max caspase activation in assay [1] (at 150 µM) was -3.23% (inactive).

For `CC(C)(C)n1nc(-c2ccc(Cl)cc2)c2c(N)ncnc21`, the max caspase activation in assay [1] (at 150 µM) is 4.52% (inactive).

Consider `CCc1nnc(NC(=O)c2nc(S(=O)(=O)Cc3ccccc3)ncc2Cl)s1`, for which the max caspase activation in assay [1] (at 0.068 µM) is -1.73% (inactive).

Take `CCSc1nnc(NC(=O)c2nc(S(=O)(=O)Cc3ccc(F)cc3)ncc2Cl)s1`: the max caspase activation in assay [1] (at 150 µM) is -5.59% (inactive).

What is called AC50 is the concentration giving half of the maximal activity seen. For `CCOC(=O)CSC1=N/C(=C/c2ccc(-n3cncn3)cc2)C(=O)N1C(C)=O`, in assay [2], the AC50 was > 150 µM (inactive).

For the molecule `COc1cc(/C=C(/C#N)c2nc3ccccc3[nH]2)ccc1OCC(=O)Nc1ccccc1C(C)C`, the max caspase activation in assay [1] (at 9 µM) is 2.17% (inactive).

With `Cn1c(=NC(=O)CCl)sc2ccccc21`, in assay [1] (at 0.068 µM), the max caspase activation is -1.67% (inactive).

On to `Cc1cc(C(=O)CCl)c(C)n1CCc1ccc(Cl)cc1`, for which the AC50 in assay [2] was 18.4 µM.

On to `O=C(Oc1cccc(/C=N/Nc2nc(Nc3ccccc3)nc(N3CCOCC3)n2)c1)c1ccco1`, for which the max caspase activation in assay [1] (at 68 µM) was 2.05% (inactive).

Turning to `Cc1c(CCOC(=O)c2ccc(N3CCOCC3)c([N+](=O)[O-])c2)sc[n+]1CC#N`, the AC50 in assay [2] is > 100 µM (inactive).

As for `Nc1nc(F)nc2c1ncn2[C@@H]1O[C@H](CO)[C@@H](O)[C@H]1O`, the max caspase activation in assay [1] (at 0.1 µM) was 2.46% (inactive).

As to `COc1ccc(N(C(=O)CCl)C(C(=O)NCCc2ccccc2)c2cccs2)cc1Cl` (centres undefined), the AC50 in assay [2] was 15.6 µM.

For the molecule `C=C1[C@@H](C)[C@H]2[C@H](Cc3ccccc3)NC(=O)[C@]23OC(=O)/C=C\[C@H](O)CCC[C@@H](C)C/C=C/[C@H]3[C@@H]1O`, the max caspase activation in assay [1] (at 2.6 µM) is 2.11% (inactive).

With `CC(=O)N[C@H]1[C@H](O[C@H]2CC[C@@]3(C)C(CC[C@]4(C)C3CC=C3[C@@H]5CC(C)(C)CC[C@]5(C(=O)OC5OCC(O)C(O)C5O)C(O)C[C@]34C)C2(C)C)O[C@H](COC2OCC(O)C(OC3OCC(O)C(O)C3O)C2O)[C@@H](O[C@@H]2O[C@@H](C)[C@H](O)[C@@H](O)[C@H]2O[C@@H]2O[C@@H](C)[C@H](O)[C@@H](O)[C@H]2O)[C@@H]1O` (some centres undefined), the max caspase activation in assay [1] (at 135 µM) was -2.6% (inactive).

Take `O=C(CCl)N=c1sccn1Cc1ccccc1Cl`: in assay [2], the AC50 was > 150 µM (inactive).

`Cc1ccc(CS(=O)(=O)c2ncc(Cl)c(C(=O)Nc3nnc(C(C)C)s3)n2)cc1`: the max caspase activation in assay [1] (at 100 µM) is -3.83% (inactive).
